From ChEMBL document CHEMBL1140307, “Design and synthesis of alpha-aryloxyphenylacetic acid derivatives: a novel class of PPARalpha/gamma dual agonists with potent antihyperglycemic and lipid modulating activity” (J Med Chem, 2005)
Where “and” joins values, the source holds several entries; their conditions need not be identical. Equal values may be shown once.

How the values were obtained:
[1] = Area under concentration time curve of compound when administered perorally at a dose of 2 mg/kg to dogs; format: ADME, organism-based, Canis lupus familiaris; design: dose 2 mg/kg, route oral; conditions: dog, in vivo, po
Summary of the method: (§1)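 Male Sprague-Dawley rats (n = 3) and male adult Beagle dogs (n = 4) were fasted overnight. They received either a 2 mg/kg oral gavage dose or a 0.5 mg/kg IV bolus. Blood was drawn into heparin tubes from a femoral arterial cannula (rat) or the jugular vein (dog) at set time points. Plasma was acidified with 0.5 M formate pH 3.0, stored at -70 °C and quantified by LC-MS/MS.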

[2] = Area under concentration time curve of compound when administered perorally at a dose of 2 mg/kg to rats; format: ADME, organism-based; design: dose 2 mg/kg, route oral; conditions: rat, in vivo, po; summary of the method: as §1
[3] = target: T1, Peroxisome proliferator-activated receptor alpha (Homo sapiens, UniProt Q07869); assay: In vitro binding affinity for human PPAR alpha
T1 sequence (Q07869 whole entry): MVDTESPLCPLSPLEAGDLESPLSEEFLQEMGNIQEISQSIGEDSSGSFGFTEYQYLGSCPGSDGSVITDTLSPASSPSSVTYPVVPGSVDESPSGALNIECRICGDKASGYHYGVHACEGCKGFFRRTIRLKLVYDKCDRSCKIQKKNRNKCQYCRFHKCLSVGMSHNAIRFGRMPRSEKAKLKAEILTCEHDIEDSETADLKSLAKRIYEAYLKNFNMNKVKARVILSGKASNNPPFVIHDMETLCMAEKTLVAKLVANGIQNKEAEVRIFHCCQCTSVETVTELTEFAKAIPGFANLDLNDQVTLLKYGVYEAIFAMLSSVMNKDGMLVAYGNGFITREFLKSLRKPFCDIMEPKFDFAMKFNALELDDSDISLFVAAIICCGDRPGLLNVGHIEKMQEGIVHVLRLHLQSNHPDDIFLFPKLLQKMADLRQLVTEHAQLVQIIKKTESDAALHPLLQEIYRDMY

[4] = target: T2, Peroxisome proliferator-activated receptor gamma (Homo sapiens, UniProt P37231); assay: In vitro binding affinity for human PPAR gamma
T2 sequence (P37231 whole entry): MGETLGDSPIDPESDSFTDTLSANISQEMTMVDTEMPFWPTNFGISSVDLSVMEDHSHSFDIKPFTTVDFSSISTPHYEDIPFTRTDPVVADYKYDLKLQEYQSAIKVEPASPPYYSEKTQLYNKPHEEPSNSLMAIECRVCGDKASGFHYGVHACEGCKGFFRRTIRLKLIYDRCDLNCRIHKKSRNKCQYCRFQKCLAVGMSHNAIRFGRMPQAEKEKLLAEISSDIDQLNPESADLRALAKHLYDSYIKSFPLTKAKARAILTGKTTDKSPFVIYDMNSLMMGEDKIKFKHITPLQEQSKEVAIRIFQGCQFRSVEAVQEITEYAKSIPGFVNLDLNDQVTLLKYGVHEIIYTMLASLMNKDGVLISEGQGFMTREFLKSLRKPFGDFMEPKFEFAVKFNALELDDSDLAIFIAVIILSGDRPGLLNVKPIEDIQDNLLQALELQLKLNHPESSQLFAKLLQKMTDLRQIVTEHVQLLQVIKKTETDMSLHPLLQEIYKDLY

[5] = target: T1, Peroxisome proliferator-activated receptor alpha; assay: Agonist response against human PPAR alpha in transactivation assay
[6] = target: T2, Peroxisome proliferator-activated receptor gamma; assay: Agonist response against human PPAR gamma in transactivation assay; format: functional
Cricetinae gen. sp. [7] = assay: Percentage change in the serum cholesterol upon administration of compound (3 mpk) in hamster; format: functional
Summary of the method: (§2)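 Male Golden Syrian hamsters were fed normal rodent chow and dosed orally once daily with compound. Serum total cholesterol and triglyceride were measured and expressed as percent change versus vehicle controls.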

Cricetinae gen. sp. [8] = assay: Percentage change in the serum cholesterol upon administration of compound (10 mpk) in hamster; format: functional; summary of the method: as §2
Cricetinae gen. sp. [9] = assay: Percentage change in the serum triglyceride upon administration of compound (3 mpk) in hamster; format: functional; summary of the method: as §2
Cricetinae gen. sp. [10] = assay: Effect (3 mpk) on serum cholesterol in hamster; format: functional
Summary of the method: (§3)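 Male Golden Syrian hamsters on normal rodent chow, dosed orally with test compound (9 days per table legend). Serum total cholesterol and triglyceride were measured in mg/dL. Values are group means, expressed as % change versus the vehicle-treated control group.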

Cricetinae gen. sp. [11] = assay: Effect (10 mpk) on serum cholesterol in hamster; format: functional; summary of the method: as §3
[12] = Half life when administered intravenously at a dose of 0.5 mg/kg to dogs; format: ADME, organism-based, Canis lupus familiaris; design: dose 0.5 mg/kg, route intravenous; conditions: dog, in vivo, iv; summary of the method: as §1
[13] = Half life when administered intravenously at a dose of 0.5 mg/kg to rats; format: ADME, organism-based; design: dose 0.5 mg/kg, route intravenous; conditions: rat, in vivo, iv; summary of the method: as §1
[14] = Oral bioavailability in dog; format: ADME, organism-based, Canis lupus familiaris; conditions: in vivo; summary of the method: as §1
[15] = Oral bioavailability in rat; format: ADME, organism-based; conditions: in vivo; summary of the method: as §1
Mesocricetus auratus = species: Mesocricetus auratus; assay: Effect (3 mpk) on serum triglyceride in hamster

CCCc1cc(C(=O)CC)cc(CCC)c1O[C@H](C(=O)O)c1ccc(C(C)C)cc1
AUC [1]: 70.5 µM·h | AUC [2]: 154 µM·h | IC50 [3]: 0.023 µM | IC50 [4]: 0.075 µM | EC50 [5]: 0.056 µM | EC50 [6]: 0.15 µM | Change (Cricetinae gen. sp. [7]): -32% | Change (Cricetinae gen. sp. [8]): -33% and -29% and -17.5% | Change (Cricetinae gen. sp. [9]): -22% | Cholesterol level (Cricetinae gen. sp. [10]): 88 mg/dL | Cholesterol level (Cricetinae gen. sp. [11]): 86 mg/dL | Triglyceride level (Cricetinae gen. sp. [11]): 236 mg/dL | half-life [12]: 2.5 h | half-life [13]: 6.1 h | bioavailability [14]: 85% | bioavailability [15]: 65% | Triglyceride level (Mesocricetus auratus): 259 mg/dL
